Columns and labels:
[1] = Antiproliferative activity against human QSG7701 cells after 24 hrs by CCK-8 assay; type: cell-based; conditions: QSG7701, 24 h
Summary of the method: (§1)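 Cells in 10% FBS medium with penicillin/streptomycin at 37 °C, 5% CO2; HepG-2 in DMEM, QGY-7703, SMMC-7721 and QSG-7701 in RPMI 1640. Seeded 2 × 10^5 cells/well, grown 24 h, then exposed to five concentrations of compound or 1% DMSO vehicle for 24 h. CCK-8 added for 1 h, absorbance read at 450 nm; IC50 derived from the 5-dose data.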

HepG2 [2] = assay: Antiproliferative activity against human HepG2 cells at 10 uM after 24 hrs by CCK-8 assay relative to control; type: functional
Summary of the method: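 HepG-2 grown in DMEM with 10% FBS and penicillin/streptomycin (37 °C, 5% CO2). Seeded 2 × 10^5 cells/well for 24 h, then given a single 10 μM dose or 1% DMSO vehicle for 24 h. CCK-8 reagent for 1 h, A450 read, and percent inhibition calculated against untreated control cells.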

QGY-7703 = assay: Antiproliferative activity against human QGY7703 cells after 24 hrs by CCK-8 assay; type: functional, cell-based; conditions: QGY-7703, 24 h; summary of the method: as §1
HepG2 [3] = assay: Antiproliferative activity against human HepG2 cells after 24 hrs by CCK-8 assay; type: functional, cell-based; conditions: HepG2, 24 h; summary of the method: as §1
SMMC-7721 = assay: Antiproliferative activity against human SMMC7721 cells after 24 hrs by CCK-8 assay; type: functional, cell-based; conditions: SMMC-7721, 24 h; summary of the method: as §1

| Compound | IC50 (HepG2 [3]) [µM] | IC50 (SMMC-7721) [µM] | IC50 [1] [µM] | Activity (HepG2 [2]) [%] | IC50 (QGY-7703) [µM] |
| --- | --- | --- | --- | --- | --- |
| C=C1C(=O)O[C@@H]2C3=C(C)[C@@H](OC(=O)c4ccc(CC)cc4)CC3[C@](C)(OC(C)=O)CC[C@@H]12 (stereo partly drawn) | – | – | – | 42.33 | – |
| C=C1C(=O)O[C@@H]2C3=C(C)[C@@H](OC(=O)c4ccc(OC(F)(F)F)cc4)CC3[C@](C)(OC(C)=O)CC[C@@H]12 (stereo partly drawn) | 7.54 | 6.1 | 36.8 | 69.25 | 11.3 |
| C=C1C(=O)O[C@@H]2C3=C(C)[C@@H](OC(=O)/C=C/c4ccc([N+](=O)[O-])cc4)CC3[C@](C)(OC(C)=O)CC[C@@H]12 (stereo partly drawn) | – | – | – | 42.67 | – |
| C=C1C(=O)O[C@@H]2C3=C(C)[C@@H](O)CC3[C@](C)(OC(C)=O)CC[C@@H]12 (stereo partly drawn) | – | – | – | 32.02 | – |
| C=C1C(=O)O[C@@H]2C3=C(C)[C@@H](OC(=O)c4ccc(OC)cc4)CC3[C@](C)(OC(C)=O)CC[C@@H]12 (stereo partly drawn) | 12.2 | 8.93 | > 100 | 53.03 | 22.3 |
| C=C1C(=O)O[C@@H]2C3=C(C)[C@@H](OC(=O)c4ccc(C#N)cc4)CC3[C@](C)(OC(C)=O)CC[C@@H]12 (stereo partly drawn) | 9.14 | 6.7 | > 100 | 62.58 | 22.8 |
| C=C1C(=O)O[C@@H]2C3=C(C)[C@@H](OC(=O)c4ccc(C(C)(C)C)cc4)CC3[C@](C)(OC(C)=O)CC[C@@H]12 (stereo partly drawn) | 11.1 | 9.37 | 48.5 | 64.41 | 5.13 |
| C=C1C(=O)O[C@@H]2C3=C(C)[C@@H](OC(=O)/C=C/c4ccc(C#N)cc4)CC3[C@](C)(OC(C)=O)CC[C@@H]12 (stereo partly drawn) | – | – | – | 48.53 | – |
| C=C1C(=O)O[C@@H]2C3=C(C)[C@@H](OC(=O)c4ccc(C(C)C)cc4)CC3[C@](C)(OC(C)=O)CC[C@@H]12 (stereo partly drawn) | – | – | – | 37.86 | – |
| C=C1C(=O)O[C@@H]2C3=C(C)[C@@H](OC(=O)/C=C/c4ccc(SC)cc4)CC3[C@](C)(OC(C)=O)CC[C@@H]12 (stereo partly drawn) | – | – | – | 36.24 | – |
| C=C1C(=O)O[C@@H]2C3=C(C)[C@@H](OC(=O)/C=C/c4ccc(OCC)cc4)CC3[C@](C)(OC(C)=O)CC[C@@H]12 (stereo partly drawn) | – | – | – | 49.75 | – |
| C=C1C(=O)O[C@@H]2C3=C(C)[C@@H](OC(=O)/C=C/c4ccc(OCCC)cc4)CC3[C@](C)(OC(C)=O)CC[C@@H]12 (stereo partly drawn) | – | – | – | 47.78 | – |

Second part, led by results:

| IC50 (HepG2 [3]) [µM] | IC50 (SMMC-7721) [µM] | Compound | IC50 [1] [µM] | Activity (HepG2 [2]) [%] | IC50 (QGY-7703) [µM] |
| --- | --- | --- | --- | --- | --- |
| 16.2 | 6.43 | C=C1C(=O)O[C@@H]2C3=C(C)[C@@H](OC(=O)/C=C/c4ccccc4)CC3[C@](C)(OC(C)=O)CC[C@@H]12 (stereo partly drawn) | > 100 | 56.11 | 18.8 |
| 9.98 | 5.8 | C=C1C(=O)O[C@@H]2C3=C(C)[C@@H](OC(=O)/C=C/c4ccc(F)cc4)CC3[C@](C)(OC(C)=O)CC[C@@H]12 (stereo partly drawn) | > 100 | 67.53 | 12.2 |
| 7.57 | 4.18 | C=C1C(=O)O[C@@H]2C3=C(C)[C@@H](OC(=O)c4ccc(I)cc4)CC3[C@](C)(OC(C)=O)CC[C@@H]12 (stereo partly drawn) | 36.5 | 63.11 | 9 |
| 6.79 | 6.12 | C=C1C(=O)O[C@@H]2C3=C(C)[C@@H](OC(=O)/C=C/c4ccc(C(F)(F)F)cc4)CC3[C@](C)(OC(C)=O)CC[C@@H]12 (stereo partly drawn) | 43.3 | 71.14 | 12.7 |
| 6.2 | 4.97 | C=C1C(=O)O[C@@H]2C3=C(C)[C@@H](OC(=O)c4ccc(F)cc4)CC3[C@](C)(OC(C)=O)CC[C@@H]12 (stereo partly drawn) | 39 | 78.61 | 6.78 |
| 12.1 | 5.41 | C=C1C(=O)O[C@@H]2C3=C(C)[C@@H](OC(=O)/C=C/c4ccc(OC)cc4)CC3[C@](C)(OC(C)=O)CC[C@@H]12 (stereo partly drawn) | > 100 | 61.14 | 11.8 |

Source: ChEMBL document CHEMBL4196055, “Synthesis and biological evaluation of α-santonin derivatives as anti-hepatoma agents” (Eur J Med Chem, 2018)
